Data from ChEMBL document CHEMBL1138647, “Carbonic anhydrase inhibitors. Design of anticonvulsant sulfonamides incorporating indane moieties” (Bioorg Med Chem Lett, 2004).

System: Mus musculus
Test: Percent of mice (n=8) protected against seizures induced by a maximal electroshock (50mA,0.2s) after 30 mg/kg compound was injected intraperitoneally
Format: functional
Conditions: route intraperitoneal
Summary of the method: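 Mice, n = 8 per group, received 30mg/kg ip 3h before a maximal electroshock (50mA, 0.2s). The read-out was the percentage of animals protected against the induced seizures.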

Structure (SMILES): NS(=O)(=O)c1ccc2c(c1)CC(NC(=O)c1c(F)c(F)c(F)c(F)c1F)C2 (centres undefined)
- Protected mice: 38%

Structure (SMILES): CC(=O)NC1Cc2ccc(S(N)(=O)=O)cc2C1 (centres undefined)
- Protected mice: 38%

Structure (SMILES): CC(=O)NC1Cc2ccc(S(=O)(=O)O)cc2C1.O (centres undefined)
- Protected mice: 0%

Structure (SMILES): NS(=O)(=O)c1ccc2c(c1)CC(NC(=O)c1c(F)c(F)cc(F)c1F)C2 (centres undefined)
- Protected mice: 13%

Structure (SMILES): CC(=O)/N=c1/sc(S(N)(=O)=O)nn1C [METHAZOLAMIDE]
- Protected mice: 100%

Structure (SMILES): NS(=O)(=O)c1ccc2c(c1)CC(NC(=O)c1ccc(Cl)cc1)C2 (centres undefined)
- Protected mice: 31%

Structure (SMILES): COc1ccc(Cl)cc1C(=O)NC1Cc2ccc(S(N)(=O)=O)cc2C1.O (centres undefined)
- Protected mice: 38%

Structure (SMILES): NC1Cc2ccc(S(=O)(=O)O)cc2C1 (centres undefined)
- Protected mice: 0%

Structure (SMILES): Cl.NC1Cc2ccc(S(N)(=O)=O)cc2C1 (centres undefined)
- Protected mice: 0%
